# Assay outcomes from PubChem BioAssay.
# This is a sample that favours compounds with a hit; in the whole collection about 0.99% have one here.
# GSK3 alpha inh = inhibitors of human GSK-3 alpha kinase | ADP-Glo luminescence, 60 min | inhibition, % at 10 µM | 320,000 compounds, 0.1% hits | AID 2650;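 active means more than half of replicates show inhibition above 20%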;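 further: GST-tagged GSK-3 alpha with peptide substrate and 25 µM ATP; 0% = DMSO neutral wells and 100% = GW8510 positive control wells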
# Target sequence (P49840 whole entry, looked up): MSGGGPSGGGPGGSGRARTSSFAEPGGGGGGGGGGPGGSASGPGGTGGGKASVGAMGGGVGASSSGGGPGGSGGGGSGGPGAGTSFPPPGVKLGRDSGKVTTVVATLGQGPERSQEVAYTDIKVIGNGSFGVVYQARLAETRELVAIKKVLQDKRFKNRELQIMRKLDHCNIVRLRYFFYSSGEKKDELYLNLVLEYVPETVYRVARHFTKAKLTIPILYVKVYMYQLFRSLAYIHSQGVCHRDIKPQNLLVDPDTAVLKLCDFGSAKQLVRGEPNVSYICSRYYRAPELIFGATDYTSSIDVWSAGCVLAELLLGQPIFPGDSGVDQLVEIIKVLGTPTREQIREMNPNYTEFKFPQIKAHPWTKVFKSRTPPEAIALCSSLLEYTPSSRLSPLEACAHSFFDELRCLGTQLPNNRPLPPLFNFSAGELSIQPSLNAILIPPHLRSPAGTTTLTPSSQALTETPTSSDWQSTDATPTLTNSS
# Rin1 Abl inh = blocks binding of human Rin1 to Abl | P00519+Q13671 | TR-FRET Rin1/Abl binding, biochemical | inhibition, % at 7.35 µM | 360,000 compounds, 0.4% hits; in the data active means inhibition above about 5%, passing the limit was not always enough
# DYRK1A inh = blocks rat Dyrk1A kinase activity | Q63470 | ADP-Glo luminescence, NFATc1 peptide | inhibition, % at 12.5 µM | 310,000 compounds, 0.43% hits; in the data active means inhibition above about 50%;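 further: plate controls were vehicle with enzyme for no effect and no enzyme for full effect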
# GSK3B inh = blocks human GSK3beta kinase activity | AID 2097 | 300,000 compounds, 0.038% hits | GST-GSK3beta kinase, ADP-Glo luminescence, 60 min; active compounds read low | activity score (negative = inhibition), % at 10 µM;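 active means more than half of replicate wells score below -50%, meaning over 50% inhibition versus plate controls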;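 further: 0% = median DMSO wells and -100% = median GW8510 positive control wells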
#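 Test system: GST-tagged human GSK3beta kinase, cell-free; evaluation: activity score scaled between in-plate DMSO and GW8510 controls; measured by: ADP-Glo luminescence; incubation: 60 min reaction, RT; benchmarks: DMSO and 20 µM GW8510; reagent: peptide substrate plus 25 µM ATP (final); medium: Tris/MgCl2 kinase buffer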
# Arr AP2 block = blocks beta-arrestin peptide binding to AP2 adaptin | FITC-arrestin peptide / GST-AP2 beads, flow cytometry; AP2 beta2 appendage carries R879A mutation | inhibition, % at 10 µM | 340,000 compounds, 0.31% hits;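 active means inhibition above a set limit, near 3 SD of compounds lacking own fluorescence, cut at about 54% in these data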;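 further: plate controls were DMSO wells for no effect and 5 µM unlabelled arrestin peptide for full effect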
#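 Measured by: flow cytometry, FL1 (488/535 nm); Material: AP2 appendage R879A on GSH beads; Evaluation: percent response; Timing: pre-incubation 12 min, peptide binding 1 h, room temperature; Also added: 50 nM FITC-arrestin peptide; Medium: PBS with 0.05% Tween 20 and 0.1% BSA.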
# STK33 kinase inh = blocks human STK33 kinase activity; Q9BYT3; purified STK33, MBP phosphorylation, ADP-Glo luminescence; inhibition, % at 10 µM; 320,000 compounds, 0.073% hits; AID 2661;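 active means inhibition at or above 25%, using the most active replicate where run in duplicate; inactive means inhibition below 25%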
# Rin1-Abl confirm = confirmation of inhibitors of human Rin1-Abl interaction; 1,300 compounds, 49% hits; inhibition, % at 7.35 µM; AID 602124; shares compounds with Rin1 Abl inh; TR-FRET Rin1-Abl binding, purified proteins
# GFP quencher = counter-screen for Rin1-Abl inhibitors: GFP fluorescence quenchers; inhibition, % at 6.75 µM; 1,300 compounds, 8.5% hits; inhibitors/quenchers counterscreen; shares compounds with Rin1 Abl inh;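 further: ABL1-eGFP fusion protein alone without its partner RIN1-SBP; 0% = protein with vehicle and 100% = wells lacking protein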
# GFP quench dose = GFP fluorescence interference dose response | AID 602182 | GFP fluorescence interference/quenching counterscreen | shares compounds with Rin1 Abl inh | 230 tested, under 10 active | IC50, µM; call rule not given here;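 further: ABL1-eGFP fusion protein alone without its RIN1 binding partner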
# The depositor's hits bear a star; . = no result given. Unless noted, no stated cut-off is given here; in the data, active means inhibition above about 6.5%; inactive means the rest.
SMILES,GSK3 alpha inh,Rin1 Abl inh,DYRK1A inh,GSK3B inh,Arr AP2 block,STK33 kinase inh,Rin1-Abl confirm,GFP quencher,others
O=C(Nc1ccc(F)c(Cl)c1)Nc1cnccn1,.,-2.9,0.3,-0.8,17.2,-0.1,.,.,
COc1ccc(C2C3=C(CC(C)(C)CC3=O)Oc3ncn(CCCn4ccnc4)c(=N)c32)cc1 (configuration not stated),-1.9,4.5*,-1.3,-1.1,-9.9,-0.4,10.3*,0.1,
CC(=O)Nc1cccc(-c2ccnc3c2CC(C(=O)NCc2ccc(N(C)C)cc2)O3)c1 (configuration not stated),.,16.9*,.,.,.,.,10.3*,0.7,
Cc1[nH]c2ccccc2c1CN1CCC(Cc2ccccc2)CC1,-2.0,-7.3,.,1.0,-9.6,0.9,.,.,
Nc1cc(S(=O)(=O)O)cc2ccc(S(=O)(=O)O)cc12,.,-0.3,2.6,.,0.1,.,.,.,
Cc1ccc(C(=O)Nc2ccc(O)cc2C(=O)O)cc1C,.,26.7*,6.7,0.3,-8.2,1.9,15.8*,-0.1,
COc1ccc(N2CCN(c3nccs3)CC2)cc1,-1.7,0.6,2.3,.,4.7,-0.1,.,.,
Cc1cc(N2CCCCC2)nc2ccc(NC(=O)c3ccc(Br)o3)cc12,1.1,-2.4,1.6,-1.4,1.5,3.7,.,.,
CCN(C(=O)Cc1ccc(NC2=NC3CS(=O)(=O)CC3S2)cc1)c1ccccc1 (configuration not stated),-0.3,14.6*,0.1,-2.8,8.6,-0.9,11.0*,-0.7,
CCn1c(SCC(=O)Nc2cccc(C)c2)nc2nc3c(cc2c1=O)COC(C)(C)C3,-1.7,7.5*,4.7,7.8,5.0,0.4,12.6*,-0.4,
Cc1ccc2c(c1)CCCN2C(=O)CCc1nc2ccccc2c(=O)[nH]1,9.4,0.8,4.8,.,-1.7,-0.4,.,.,
COc1ccc(Nc2nc(-c3ccccc3O)nc3ccccc23)cc1,-2.9,1.0,-2.0,-4.3,-2.5,3.9,.,.,
Cc1cccc(NC(=O)C(c2ccccc2Cl)N2CCOCC2)c1 (configuration not stated),-0.2,8.2*,1.4,1.8,38.2,1.1,-1.4,0.6,
CCN(C(=O)COC(=O)/C=C/c1ccco1)C1CCCCC1,-1.5,-2.7,.,.,-12.0,0.1,.,.,
Cc1ccc(NC(=O)CCCCCC2NC(=O)NC2C)cc1 (configuration not stated),-2.1,87.7*,-7.5,0.1,-0.1,-0.6,90.8*,0.1,GFP quench dose=>67.5
O=C(O)/C=C/C(=O)Nc1ccc(-n2ccc(C(F)(F)F)n2)cc1,-5.9,6.4*,-0.4,2.9,9.8,-1.3,0.1,0.6,
CCn1c(CN2CCOCC2)nnc1SCC(=O)Nc1ccc(C(C)=O)cc1,-2.6,4.0,-5.1,-2.0,-3.3,0.1,.,.,
CC(=O)Nc1cccc(-c2ccnc3c2CC(C(=O)NCc2ccc(N4CCN(C)CC4)cc2)O3)c1 (configuration not stated),.,30.8*,.,.,.,.,27.9*,-0.8,GFP quench dose=>67.5
CCOC(=O)NC(=O)COC(=O)CCCc1nc2ccccc2s1,-1.1,5.4*,.,4.0,5.9,0.3,-1.4,-1.7,
CCCCNC(=O)C1(C)CCCCCN1Cc1cccc2c(OC)cc(C(=O)OCC)cc12 (configuration not stated),.,6.9*,.,.,.,.,-2.2,0.6,
Cc1cn([C@H]2C[C@H](O)[C@@H](CCC(=O)NC(c3ccccc3)c3ccccc3)O2)c(=O)[nH]c1=O,.,2.6,.,.,-3.2,.,.,.,
Cc1nc2ccccc2n1CC(=O)c1ccc(O)c(O)c1,-6.1,32.6*,9.1,.,14.3,-0.5,21.4*,6.6*,
O=C(NCc1ccncc1)Nc1ccccc1,-20.7,54.0*,-8.1,-2.3,6.6,-1.6,-1.1,-1.0,
Cc1ccc(-n2c(SCC(=O)N3CCCc4ccccc43)nnc2-c2cccnc2)c(C)c1,-7.7,8.7*,3.6,2.3,16.0,-0.4,13.3*,0.2,
Oc1c(CN2CCCCC2)cc(COCc2ccccc2)c2cccnc12,-1.7,14.0*,-0.5,-5.0,4.7,-2.6,5.9,1.3,
SMILES,GSK3 alpha inh,Rin1 Abl inh,DYRK1A inh,GSK3B inh,Arr AP2 block,STK33 kinase inh,Rin1-Abl confirm,GFP quencher,others
CCNS(=O)(=O)c1ccc(CCC(=O)N2CCN(C(=O)OCC)CC2)cc1,-5.5,-1.5,11.1,0.0,-1.0,0.0,.,.,
CCOC(=O)CC(=O)CSc1ccc2nnc(-c3ccc(F)cc3)n2n1,25.5,-2.9,12.3,-29.0,0.1,-1.3,.,.,
O=C1c2ccccc2N2C(=O)c3ccccc3[C@H]2N1c1ccccc1,4.4,1.1,1.4,-0.5,-3.6,0.3,.,.,
Cc1cc(=O)c2ccccc2s1,-1.0,0.1,13.5,3.6,-7.2,-1.1,.,.,
Cc1cc(C)nc(Nc2nc3ccccc3s2)n1,-0.2,-4.6,.,-0.7,26.7,0.1,.,.,
Cc1ccc(S(=O)(=O)N2CCC(C(=O)N3CCCCCCC3)CC2)cc1C,.,0.1,.,.,.,.,.,.,
CCCCN(C(=O)CSCC(=O)Nc1ccc(OC)cc1)c1c(N)n(Cc2ccccc2)c(=O)[nH]c1=O,-1.4,2.2,-2.8,-1.4,22.4,-1.0,.,.,
Oc1ccc2cccnc2c1,-1.7,-4.1,17.6,0.8,6.3,0.7,.,.,
CCOC(=O)CCCCCNC(=O)c1ccc(F)cc1F,0.8,1.6,2.3,-1.6,1.8,1.5,.,.,
O=C1C(=Cc2ccco2)CCC1=Cc1ccco1,.,11.9*,.,.,37.3,.,16.8*,28.9*,
CN(C(=O)c1ccc(NC(=O)Cc2ccc(NC(=O)C3CCN(C(=O)C4CCCC4)CC3)cc2)cc1)C1CC1,1.9,78.2*,6.1,.,34.4,-0.9,84.5*,-0.7,
